Test results as given in ChEMBL document CHEMBL1212856, “Anti-Plasmodium activity of imidazolium and triazolium salts” (Bioorg Med Chem, 2010).

How the values were obtained:
[1] = system: Plasmodium falciparum; test: Antiplasmodial activity against Plasmodium falciparum 3D7 after 72 by LDH assay; assay type: functional, organism-based
Outline: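 Non-synchronous chloroquine-sensitive P. falciparum culture at 2% hematocrit and 2% parasitemia, in RPMI-10Pf with twofold serial compound dilutions from a 10 mg/mL DMSO stock. Incubated 72 h at 37 °C under 95% N₂, 3% CO₂, 2% O₂. Resuspended samples went into parasite-specific LDH mix, read at 595 nm after 1 h. IC50 by non-linear regression; mean ± standard error of four independent determinations.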

[2] = system: CHO; test: Cytotoxicity against CHO cells after 48 hrs by MTT assay; assay type: cell-based; conditions: Cricetulus griseus
Outline: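 CHO cells in RPMI-1640 with 10% fetal calf serum, 25 mM HEPES and gentamicin, grown to 50% confluency before dosing. Dilution series made from a 10 mg/mL DMSO stock, with DMSO-alone controls. After 48 h the medium was replaced with […] for 30 min.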

O=C(Cn1cc[n+](CC(=O)c2ccc(Cl)cc2)c1)c1ccc(Cl)cc1
IC50 [1]: 2.6 µM
IC50 [2]: 53 µM

c1ccc2cc(Cn3cc[n+](Cc4ccc5ccccc5c4)c3)ccc2c1
IC50 [1]: 0.9 µM
IC50 [2]: 27 µM

C[n+]1c(-c2ccccc2)nn(Cc2ccccc2)c1-c1ccccc1
IC50 [1]: 7.8 µM
IC50 [2]: 87 µM

O=C(Cn1c[n+](CC(=O)c2ccc(Br)cc2)cn1)c1ccc(Br)cc1
IC50 [1]: 10.9 µM
IC50 [2]: 20.9 µM

c1ccc(Cn2cc[n+](Cc3ccc4ccccc4c3)c2)cc1
IC50 [1]: 0.9 µM

O=C(Cn1cc[n+](CC(=O)c2ccc(Cc3ccccc3)cc2)c1)c1ccc(Cc2ccccc2)cc1
IC50 [1]: 0.5 µM
IC50 [2]: 4.3 µM

CSc1nn(-c2ccccc2)c(C)[n+]1-c1ccccc1
IC50 [1]: 3.1 µM
IC50 [2]: 307 µM

C[n+]1c(-c2ccccc2)nn(Cc2ccc(Br)cc2)c1-c1ccccc1
IC50 [1]: 1.68 µM
IC50 [2]: 33 µM

O=C(Cn1cncn1)c1ccccc1
IC50 [1]: 894 µM
IC50 [2]: 334 µM

c1nc[nH]n1 [1,2,4-TRIAZOLE]
IC50 [1]: 2900 µM
IC50 [2]: 1270 µM

CSc1nn(-c2ccccc2)c[n+]1-c1ccccc1
IC50 [1]: 69 µM
IC50 [2]: 224 µM

Brc1ccccc1Cn1cc[n+](Cc2ccccc2Br)c1
IC50 [1]: 1.4 µM

O=[N+]([O-])c1ccc(Cn2cc[n+](Cc3ccc([N+](=O)[O-])cc3)c2)cc1
IC50 [1]: 9 µM

Brc1ccc(Cn2cc[n+](Cc3ccc4ccccc4c3)c2)cc1
IC50 [1]: 0.73 µM
IC50 [2]: 27 µM

Brc1ccc(Cn2cc[n+](Cc3ccc(Br)cc3)c2)cc1
IC50 [1]: 0.7 µM
IC50 [2]: 172 µM

O=C(Cn1c[n+](Cc2ccccc2)cn1)c1ccccc1
IC50 [1]: 73 µM
IC50 [2]: 261 µM

Brc1cccc(Cn2cc[n+](Cc3cccc(Br)c3)c2)c1
IC50 [1]: 1.05 µM

Fc1ccc(Cn2cc[n+](Cc3ccc(F)cc3)c2)cc1
IC50 [1]: 17 µM
IC50 [2]: 56 µM

c1ccc(Cn2cc[n+](Cc3ccccc3)c2)cc1
IC50 [1]: 16 µM

C[n+]1cn(CC(=O)CCc2ccccc2)nc1-c1ccccc1
IC50 [1]: 3.4 µM
IC50 [2]: 237 µM

Clc1cccc(Cn2cc[n+](Cc3cccc(Cl)c3)c2)c1
IC50 [1]: 3.3 µM

COc1ccc(Cn2cc[n+](Cc3ccc(OC)cc3)c2)cc1
IC50 [1]: 5 µM
IC50 [2]: 30.6 µM

c1c[nH]cn1 [IMIDAZOLE]
IC50 [1]: 368 µM
IC50 [2]: 3680 µM

c1ccc(Cn2c[n+](Cc3ccccc3)cn2)cc1
IC50 [1]: 100 µM
IC50 [2]: 74 µM

Brc1ccc(C[n+]2ccn(Cc3ccccc3)c2)cc1
IC50 [1]: 2.9 µM

Fc1c(F)c(F)c(-n2c[n+]3c(n2)CCC3)c(F)c1F
IC50 [1]: 89 µM
IC50 [2]: 303 µM

Clc1ccc(Cn2cc[n+](Cc3ccc(Cl)cc3)c2)cc1
IC50 [1]: 9 µM

C[n+]1c(-c2ccccc2)nn(CC(=O)CCc2ccccc2)c1-c1ccccc1
IC50 [1]: 0.1 µM
IC50 [2]: 143 µM

Ic1ccc(Cn2cc[n+](Cc3ccc(I)cc3)c2)cc1
IC50 [1]: 0.35 µM
IC50 [2]: 33 µM

Clc1ccccc1Cn1cc[n+](Cc2ccccc2Cl)c1
IC50 [1]: 2 µM
